In the library only some 2.3% were active in any assay of this set; here they are far more common.
TRPC4 act: activators of mouse TRPC4 channel, primary screen, Fluo4 calcium, HEK293 TRPC4beta/mu-opioid cells. actives 0.49% (n = 310,000). AID 2237, 2010. B-score at 10 µM. Fluo4 calcium fluorescence; active compounds read high. Short transient receptor potential channel 4 (Mus musculus), Q9QUQ5;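 active = B-score above 5 SD of library B-scores, and initial fluorescence ratio not above library mean plus 5 SD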;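 also: positive B-score marks a calcium rise read as TRPC4 activation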
Target sequence (Q9QUQ5 whole entry, looked up): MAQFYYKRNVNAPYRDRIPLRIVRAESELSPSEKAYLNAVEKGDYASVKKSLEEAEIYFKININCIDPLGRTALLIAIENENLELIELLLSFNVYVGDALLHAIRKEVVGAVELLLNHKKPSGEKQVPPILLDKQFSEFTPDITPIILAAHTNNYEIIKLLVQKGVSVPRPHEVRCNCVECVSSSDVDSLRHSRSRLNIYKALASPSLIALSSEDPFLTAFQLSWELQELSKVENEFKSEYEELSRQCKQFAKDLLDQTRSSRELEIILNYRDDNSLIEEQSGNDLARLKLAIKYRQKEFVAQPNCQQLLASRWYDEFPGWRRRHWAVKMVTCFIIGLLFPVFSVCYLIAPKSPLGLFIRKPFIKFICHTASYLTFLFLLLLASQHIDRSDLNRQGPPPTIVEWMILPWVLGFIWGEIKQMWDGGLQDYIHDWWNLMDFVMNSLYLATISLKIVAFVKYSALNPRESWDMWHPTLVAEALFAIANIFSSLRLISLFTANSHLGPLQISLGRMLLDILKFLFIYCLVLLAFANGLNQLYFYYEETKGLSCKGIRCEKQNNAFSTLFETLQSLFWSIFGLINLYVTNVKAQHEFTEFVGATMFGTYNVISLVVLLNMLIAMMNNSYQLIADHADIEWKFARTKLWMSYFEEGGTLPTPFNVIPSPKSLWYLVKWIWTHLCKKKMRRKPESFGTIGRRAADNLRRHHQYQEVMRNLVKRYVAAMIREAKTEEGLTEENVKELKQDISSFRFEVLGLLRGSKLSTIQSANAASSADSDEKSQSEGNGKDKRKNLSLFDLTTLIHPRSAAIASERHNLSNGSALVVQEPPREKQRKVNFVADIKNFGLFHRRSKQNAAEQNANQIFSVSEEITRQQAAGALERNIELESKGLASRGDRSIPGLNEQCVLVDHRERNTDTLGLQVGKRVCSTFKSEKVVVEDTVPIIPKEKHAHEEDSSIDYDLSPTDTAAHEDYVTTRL
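Assay system: HEK293 cells stably co-expressing mouse TRPC4beta and mu-opioid receptor / Timing: Fluo4 dye loading 45 min at room temperature, 110 s recording / Signal: Fluo4 calcium-sensitive dye fluorescence, kinetic, 1 Hz baseline / Read-out: integrated baseline-normalised fluorescence ratio, converted to per-well B score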
TRPC6 activator: mouse TRPC6 channel activators, primary screen, cell-based, HEK293, membrane potential dye; B-score at 10 µM; actives 0.13% (n = 310,000); HEK293-TRPC6 membrane potential dye fluorescence; active compounds read high;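 active = B-score of the integrated fluorescence ratio above library mean plus 3 SD, and starting fluorescence ratio within library mean plus 5 SD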;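 also: higher score means more depolarization so channel activation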
TRPC4 block: inhibitors of mouse TRPC4 channel, primary screen, Fluo4 calcium, HEK293 TRPC4beta/mu-opioid cells; actives 0.39% (n = 300,000); DAMGO-evoked Fluo4 calcium flux; active compounds read low; Short transient receptor potential channel 4 (Mus musculus), Q9QUQ5; B-score at 10 µM; AID 2247, 2010;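 active = B-score over 3 SD under the library average, no early fluorescence shift, positive overall ratio signal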
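Assay system: Stable TRPC4beta/mu-opioid receptor HEK293 cells | Reagent: DAMGO in two steps, submaximal then maximal | Compound dosing: Single concentration per test compound | Signal: Fluo4 Ca2+ flux fluorescence | Evaluation: Per-well B score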
TRPC4 PAM: positive allosteric modulators of TRPC4, primary screen, cell-based, mouse TRPC4beta, HEK293 mu-opioid, Fluo-4 calcium; B-score at 10 µM; DAMGO EC20, Fluo-4 Ca2+ flux; active compounds read high; actives 0.42% (n = 310,000); Short transient receptor potential channel 4 (Mus musculus), Q9QUQ5; AID 2227, 2009;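 active = B-score of calcium response area above 5 SD of library B-scores, with initial fluorescence ratio within 5 SD of library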;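 also: B-score of integrated fluorescence ratio over time as area under calcium response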
TRPC6 inh: mouse TRPC6 channel inhibitors, primary screen, cell-based, HEK293, membrane potential dye | Short transient receptor potential channel 6 (Mus musculus), Q61143 | ACh-evoked depolarization; active compounds read low | B-score at 10 µM | actives 1.1% (n = 310,000);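 active = B-score under library mean minus 3 SD, initial fluorescence not abnormally high, positive integrated signal ratio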;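 also: B-score derived from integrated fluorescence ratio over the kinetic read; more negative B-score means stronger inhibition of depolarization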
TRPC4 sel inh 2: second check of whether TRPC6 inhibitors also affect mouse TRPC4; shares compounds with TRPC6 inh; actives 42% (n = 920); HEK293 TRPC4/MOR, membrane potential dye fluorescence; channel activated by saturating DAMGO dose; inhibition, % at 10 µM;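 active = compounds whose fluorescence signal differed from control wells by over 3 SD, either direction, in both duplicate plates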
TRPC4 spec: mouse TRPC4 modulation by TRPC6 hits, confirmation, selectivity assay for TRPC6 inhibitor project, cell-based, HEK293 TRPC4/mu-opioid, membrane potential dye | actives 61% (n = 920) | activity change, negative = inhibition, % at 10 µM | membrane potential fluorescence | shares compounds with TRPC6 inh;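 active = rise or fall in signal beyond 3 SD of buffer-only wells in both replicate plates, either sign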;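 also: integrated kinetic ratio of fluorescence range over baseline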
HEK293 MPD ctr 2-1: nonspecific membrane potential effects, parental HEK293, confirmation, counter-screen for TRPC6 inhibitor project, cell-based, second counter screen. actives 31% (n = 920). parental HEK293 membrane potential dye fluorescence; maximal acetylcholine challenge after compound addition. AID 2779, 2010. signal change vs control, % at 10 µM. shares compounds with TRPC6 inh;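 active = membrane potential signal moving either way by over 3 SD of the maximum-effect control, in both duplicate plates, meaning non-specific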
HEK293 MPD ctr-1: membrane potential modulation in parental HEK293, confirmation, counter-screen for TRPC6 inhibitor project, cell-based | shares compounds with TRPC6 inh | parental HEK293 membrane potential dye fluorescence | membrane potential signal change, % at 10 µM | actives 60% (n = 920) | AID 2780, 2010;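 active = membrane potential signal shifting up or down by more than 3 SD of buffer-only wells, on both duplicate plates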
HEK293 MPD ctr-2: parental HEK293 membrane potential modulation, confirmation, counter-screen for TRPC6 modulator project, cell-based. shares compounds with TRPC6 inh. membrane potential dye fluorescence. membrane potential signal change, % at 10 µM. actives 51% (n = 2,400). AID 488924, 2010;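 active = membrane potential signal moves up or down beyond 5 SD from buffer-only wells, on both duplicate plates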
HEK293 MPD ctr 2-2: second check of TRPC6 modulator effects in parental HEK293 cells; membrane potential dye fluorescence; after compound, maximal acetylcholine stimulation; shares compounds with TRPC6 inh; AID 488926; inhibition, % at 10 µM; actives 14% (n = 2,400);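 active = membrane potential signal drops by more than 5 SD from the mean control signal, in both duplicate plates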;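 also: plate controls were acetylcholine ECmax control wells for no effect and buffer only wells for full effect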
TRPC4 ctr mod: TRPC4 modulation by TRPC6 hit compounds, confirmation, selectivity assay for TRPC6 modulator project, cell-based, HEK293 TRPC4/mu-opioid, membrane potential dye, mouse; AID 488927, 2010; actives 69% (n = 2,400); shares compounds with TRPC6 inh; percent change from control (negative = decrease, positive = increase), % at 10 µM; membrane potential fluorescence;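 active = membrane potential signal moved up or down beyond 5 SD of buffer control wells, in both duplicate plates, actives on both sides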;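 also: plate controls were assay buffer wells for no effect and DAMGO maximal-effect wells for full effect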
TRPC4/MOR inh 2: mouse TRPC4 off-target activity of TRPC6 modulators, second screen; shares compounds with TRPC6 inh; HEK293 TRPC4/mu-opioid, membrane potential dye fluorescence; stimulated with maximal-effect DAMGO; inhibition, % at 10 µM; actives 55% (n = 2,400);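 active = drop in membrane potential signal beyond 5 SD of the control wells in both duplicate plates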;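 also: TRPC4 counter screen for TRPC6 hits run under conditions tuned for TRPC6 not TRPC4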
TRPC6 block conf: mouse TRPC6 channel inhibitors, confirmation, HEK293 cells, membrane potential dye, duplicate; actives 43% (n = 3,300); shares compounds with TRPC6 inh; ACh-evoked depolarization; inhibition, % at 10 µM;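 active = fluorescence ratio falls more than 5 SD below the full-stimulation control mean, in both duplicate runs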;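 also: integrated fluorescence ratio of peak minus minimum over baseline after agonist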
TRPC6 act confirm: mouse TRPC6 channel activators, confirmation, HEK293 cells, membrane potential dye, duplicate; shares compounds with TRPC6 inh; HEK293-TRPC6 membrane potential dye fluorescence, FDSS; activation, % at 10 µM; actives 11% (n = 2,800);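 active = ratio signal rise beyond 5 SD above unstimulated control wells' mean, seen in both duplicate runs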;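 also: plate controls were buffer EC0 wells for no effect and acetylcholine ECmax response for full effect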
An asterisk follows results filed as active; i = inactive; / = no result shown; ! = not confirmed by another sample.

SMILES	TRPC4 act	TRPC6 activator	TRPC4 block	TRPC4 PAM	TRPC6 inh	HEK293 MPD ctr-2	HEK293 MPD ctr 2-2	TRPC4 ctr mod	TRPC4/MOR inh 2	TRPC6 block conf	TRPC6 act confirm	others
CSc1ccc(CNC(=O)C(C)n2nc(C)c3c(C)n(-c4ccccc4)nc3c2=O)cc1 (stereo not given)	i	i	i	i	i	/	/	/	/	/	/
COc1cc(OC)cc(C(=O)Nc2ccc3c(c2)CCCN3C(=O)c2cccs2)c1	i	i	i	i	i	/	/	/	/	/	/
Cc1cccc(N2CCN(C(=O)C(C)n3nc(C)n4c(cc5occc54)c3=O)CC2)c1C (stereo not given)	i	i	i	i	-5.1*	i	i	14%*	i	i	/
COC(=O)c1ccccc1NC(=S)N(Cc1ccc2c(c1)OCO2)Cc1cc2ccc(C)cc2[nH]c1=O	i	i	i	i	i	/	/	/	/	/	/
CCN1C(=O)CC(c2ccc(OC(C)C)cc2)C1=O (stereo not given)	i	i	i	i	i	/	/	/	/	/	/
COc1ccc(OCCCC(=O)Nc2cc(Cl)ccc2-n2cncn2)cc1	i	i	i	i	i	/	/	/	/	/	/
CCOC(=O)c1c(NC(=O)COC(=O)CCOc2ccc(C)cc2)sc(C(=O)N(C)C)c1C	i	14*	i	i	i	480%*	i	44%*	66%*	i	i
CCOc1ccc(-c2csc3nc[nH]c(=O)c23)cc1	i	i	i	i	i	/	/	/	/	/	/
CCN(CC(=O)Nc1ccc(NC(C)=O)cc1)C(=O)c1ccc2c(c1)S(=O)(=O)N=C1CCCCCN12	i	i	i	i	i	/	/	/	/	/	/
O=C(CNC(=O)N1CC(=O)Nc2ccccc21)NCc1cccc(Cl)c1	i	i	i	i	i	/	/	/	/	/	/
COc1cc(/C=N/NC(=O)c2ccc(-c3ccccc3)cc2)cc(OC)c1OC	i	i	i	i	i	/	/	/	/	/	/
Cc1ccccc1C(=O)N1CCN(c2ccc([N+](=O)[O-])c(N3CCOCC3)c2)CC1	i	i	i	i	-5.4*	i	i	i	i	i	i
CC1CCN(S(=O)(=O)c2ccc(Cl)cc2Br)CC1	i	i	i	i	i	/	/	/	/	/	/
O=C(Nc1nc2ccccc2n1CCN1CCCCC1)c1ccco1	i	i	i	i	-7.9*	/	/	/	/	i	i	TRPC4 sel inh 2=48%*;TRPC4 spec=-18%*;HEK293 MPD ctr 2-1=i;HEK293 MPD ctr-1=-264%*
O=C(Nc1nc2ccccc2n1CCOc1ccccc1)c1ccco1	i	i	i	i	i	/	/	/	/	/	/
Cc1c(OCC(=O)NCCCN2CCCC2=O)ccc2c3c(c(=O)oc12)CCCC3	i	i	i	i	i	/	/	/	/	/	/
COc1ccc(CCNC(=O)c2cc3c(=O)n4ccccc4nc3n(CC3CCCO3)c2=N)cc1OC (stereo not given)	i	i	i	i	-5*	106%*	i	12%*	i	46%*	/
Cn1c(=O)c2c(nc(N3CCOCC3)n2CCSc2ncccn2)n(C)c1=O	i	i	i	i	-5.6*	-360%*	i	-56%*	i	i	i
O=C(NCc1ccccn1)C1CC(c2ccccc2O)=NO1 (stereo not given)	i	i	i	i	-5.4*	i	i	i	i	i	i
N=c1c2c3c(sc2ncn1Cc1ccccc1)CCCC3	i	i	i	i	-6.5*	i	i	-12%*	39%*	i	i
CC(C)(C)NCc1cc(Cl)ccc1OCc1cccs1	i	i	i	i	-8*	/	/	/	/	108%*	/	TRPC4 sel inh 2=40%*;TRPC4 spec=58%*;HEK293 MPD ctr 2-1=30%*;HEK293 MPD ctr-1=32%*
CC1=NN(C(=O)COc2ccccc2C)C(O)(c2ccc(Cl)cc2)C1 (stereo not given)	i	i	i	i	i	/	/	/	/	/	/
COc1ccc(CCn2c(=N)c(C(=O)NC3CCCC3)cc3c(=O)n4cccc(C)c4nc32)cc1	i	i	i	i	-5.3*	-121%*	i	-38%*	49%*	36%*	i
CCOc1ccc(-n2c(SCC(=O)Nc3nccs3)nnc2-c2ccoc2C)cc1	i	i	i	i	i	/	/	/	/	/	/
CC(C)(C)OC(=O)N[C@@H](Cc1ccccc1)C(=O)N[C@@H](CO)[C@H](O)[C@@H]1C[C@@H]1C(=O)NC1CC1	i	i	i	i	i	/	/	/	/	/	/

Screens from PubChem BioAssay.
